Results as given in publication PMC7729281 (Biochemistry, 2020).
Where “and” joins values, the source holds several entries; their conditions need not be identical. Identical values can stand only once.

How the values were obtained:
[1] = target: T1, h12-LOX (Homo sapiens, UniProt P18054); assay: Product analysis of h12-LOX reactions; assay type: biochemical; conditions: h12-LOX + 1 μM 14S-HpDHA, 60 min, pH 8.0, ambient O2
T1 sequence (P18054 1-663): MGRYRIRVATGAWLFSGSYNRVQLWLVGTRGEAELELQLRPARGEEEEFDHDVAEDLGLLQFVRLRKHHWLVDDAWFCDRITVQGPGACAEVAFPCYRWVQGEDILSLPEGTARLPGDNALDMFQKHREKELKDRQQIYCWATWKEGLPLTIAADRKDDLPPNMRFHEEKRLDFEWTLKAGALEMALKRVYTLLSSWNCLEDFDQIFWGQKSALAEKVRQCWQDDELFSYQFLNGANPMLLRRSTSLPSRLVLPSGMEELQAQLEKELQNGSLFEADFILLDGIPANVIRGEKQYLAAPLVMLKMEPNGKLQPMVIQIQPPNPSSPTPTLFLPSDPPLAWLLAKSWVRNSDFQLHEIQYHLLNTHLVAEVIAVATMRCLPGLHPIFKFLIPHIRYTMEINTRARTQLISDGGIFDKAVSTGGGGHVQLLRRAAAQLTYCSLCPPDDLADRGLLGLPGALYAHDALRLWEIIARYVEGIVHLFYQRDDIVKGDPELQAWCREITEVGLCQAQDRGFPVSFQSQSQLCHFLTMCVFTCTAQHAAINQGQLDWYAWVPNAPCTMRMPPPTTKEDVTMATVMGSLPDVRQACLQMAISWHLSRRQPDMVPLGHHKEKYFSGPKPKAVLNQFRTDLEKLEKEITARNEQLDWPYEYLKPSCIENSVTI
Method in brief: (§1)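 h15-LOX-1 (0.125 μM, pH 7.5) or h12-LOX (0.300 μM, pH 8.0) was reacted in 25 mM HEPES at room temperature under ambient O2. Substrates were 10 μM DHA for 1 min (monitored at 234 nm) or 1 μM 14S-HpDHA for 20 min (h15-LOX-1) or 1 h (h12-LOX) (monitored at 270 nm). Reactions were quenched with acetic acid, spiked with d5-maresin-1, extracted into DCM and background-subtracted against a no-enzyme control. Split samples were run with or without trimethyl phosphite reduction. Products were identified by C18 LC-MS/MS (qTOF), N = 3.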

[2] = target: T2, h15-LOX-1 (Homo sapiens, UniProt P16050); assay: Steady-state kinetics of h15-LOX-1
T2 sequence (P16050 1-662): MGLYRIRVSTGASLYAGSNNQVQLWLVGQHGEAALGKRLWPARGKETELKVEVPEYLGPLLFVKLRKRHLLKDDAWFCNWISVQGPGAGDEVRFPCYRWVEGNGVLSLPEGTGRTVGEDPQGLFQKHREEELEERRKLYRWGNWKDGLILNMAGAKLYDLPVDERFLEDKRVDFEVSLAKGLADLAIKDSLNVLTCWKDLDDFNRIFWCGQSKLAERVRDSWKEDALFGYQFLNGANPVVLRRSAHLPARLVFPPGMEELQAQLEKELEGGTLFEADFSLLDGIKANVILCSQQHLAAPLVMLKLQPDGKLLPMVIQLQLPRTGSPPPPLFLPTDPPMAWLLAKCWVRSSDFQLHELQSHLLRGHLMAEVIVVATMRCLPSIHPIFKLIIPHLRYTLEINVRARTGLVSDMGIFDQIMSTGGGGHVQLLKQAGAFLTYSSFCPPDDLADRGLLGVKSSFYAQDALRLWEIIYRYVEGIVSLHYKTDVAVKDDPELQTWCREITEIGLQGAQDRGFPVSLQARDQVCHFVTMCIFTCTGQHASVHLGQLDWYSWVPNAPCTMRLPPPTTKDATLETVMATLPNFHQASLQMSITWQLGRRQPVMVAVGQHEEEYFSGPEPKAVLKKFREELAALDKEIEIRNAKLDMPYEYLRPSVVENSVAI

[3] = target: T2, h15-LOX-1; assay: Allosteric modulation of 14S-HpDHA epoxidation by h15-LOX-1; assay type: biochemical
Method in brief: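 Recombinant human h15-LOX-1 (0.125 μM, 25 mM HEPES pH 7.5, 20 min) or h12-LOX (0.3 μM, pH 8.0, 1 h) reacted at room temperature with 1 μM 14S-HpDHA while oxylipin modulator was titrated (1–100 μM), or with 14S-HpDHA varied alone (1–50 μM). Products were reduced and analysed by LC-MS. Dehydration (epoxide) versus oxygenation product percentages were calculated, N = 3.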

[4] = target: T1, h12-LOX; assay: Steady-state kinetics of h12-LOX
[5] = system: human platelets; assay: Collagen-stimulated platelet aggregation; assay type: cell-based; conditions: ≥1 μM, 10 min incubation, collagen 0.25 μg/mL
Method in brief: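 Washed human platelets were isolated by serial centrifugation and resuspended in Tyrode's buffer at 3 × 10^8/mL. They were preincubated with test compound (1–10 μM) for 10 min at 37 °C, then stimulated with 0.25 μg/mL collagen while stirring at 1100 rpm. Maximum aggregation was read as the light-transmittance change, mean ± SEM of 3–5 independent experiments. Comparison versus vehicle used one-way ANOVA with Dunnett's test.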

[6] = target: T2, h15-LOX-1; assay: Product analysis of h15-LOX-1 reactions; assay type: biochemical
Method in brief: as §1

[7] = h15-LOX-1 + substrate, 25 mM HEPES pH 7.5, RT
[8] = h12-LOX + substrate, 25 mM HEPES pH 8.0, RT
[9] = h15-LOX-1 + 1 μM 14S-HpDHA, 20 min, pH 7.5, ambient O2

Structure (SMILES): CC/C=C\C/C=C\C[C@@H](/C=C/C=C\C/C=C\C/C=C\CCC(=O)O)OO [14S-HpDHA, 14S-hydroperoxy-4Z,7Z,10Z,12E,16Z,19Z-docosahexaenoic acid]
- product profile: 7S,14S-EZE-diHpDHA [1]: 12% and 12 ± 2%
- product profile: 13S,14S-epoxy-DHA (detected as 7S/R,14S-EEE-diHDHA) [1]: 76% and 76 ± 11%
- product profile: 14S,20-diHpDHA [1]: 13% and 13 ± 9%
- kcat ([2]; h15-LOX-1): 2e+06 ± 40000 M⁻¹ s⁻¹
- 13S,14S-epoxy-DHA biosynthetic flux ([2]; h15-LOX-1 + 14S-HpDHA, B.F. = kcat/KM * % product): 0.078
- Km [2, 7]: 18 ± 1 µM
- kcat [2, 7]: 2.0 ± 0.04 s⁻¹
- fold difference of kcat/KM ([2]; h15-LOX-1, kcat/KM of enzyme with DHA set to 1 (Table 5)): −3.2
- kcat of h15-LOX-1 greater than that of h12-LOX ([2]; substrate 14S-HpDHA): ~10 fold
- 7S,14S-EZE-diHDHA (oxygenation product) ([3]; h15-LOX-1, 14S-HpDHA at high concentration (50 μM)): 76 ± 0.5%
- 7R/S,14S-EEE-diHDHA (epoxide degradation product) ([3]; h15-LOX-1, 14S-HpDHA at low concentration (1 μM)): 71 ± 11%
- fold difference of 13S,14S-epoxy-DHA biosynthetic flux ([4]; h12-LOX + 14S-HpDHA): 1.0
- 13S,14S-epoxy-DHA biosynthetic flux ([4]; h12-LOX + 14S-HpDHA, B.F. = kcat/KM * % product): 0.0018
- Km [4, 8]: 88 ± 16 µM
- kcat [4, 8]: 0.22 ± 0.02 s⁻¹
- reduction of kcat ([4]; h12-LOX, 14S-HpDHA relative to DHA): 60 fold
- fold difference of kcat/KM ([4]; h12-LOX, kcat/KM of enzyme with DHA set to 1 (Table 5)): −5880
- reduction in aggregation compared to vehicle control [5]: > 90%
- product profile: 7S,14S-EZE-diHpDHA [6, 9]: 29% and 29 ± 6%
- product profile: 13S,14S-epoxy-DHA (detected as 7S/R,14S-EEE-diHDHA) [6, 9]: 71% and 71 ± 6%
- product profile: 14S,20-diHpDHA [6, 9]: <1.0%
- loss in 7S,14S-EZE-diHpDHA production at increased pH ([6]; h15-LOX-1 + 14S-HpDHA, Figure S3): 7 fold
